According to ChEMBL document CHEMBL5058577, “EUbOPEN Chemogenomics Library 2 (Multiplex)” (2022):

Tested on: Fibroblast
Assay: Multiplex assay against human fibroblast
Assay type: toxicity, cell-based
How it was run: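 Four dyes were applied at seeding to live cells: Hoechst33342, BioTracker Green Microtubule Cytoskeleton Dye, MitoTracker Red and Annexin V Alexa Fluor 680. Imaging after compound addition used a CQ1 microscope at 37°C and 5% CO2. CellPathfinder machine-learning gating then sorted cells into Hoechst high-intensity objects or normal cells, normal cells into healthy, pyknosed or fragmented nuclei, and pyknosed cells into mitotic or apoptotic, with tubulin, mitochondrial-mass and membrane-permeability phenotypes given as per cents of healthy-nucleus cells.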

[1] = 12 h, 1 µM, compound concentration 1 uM, replicate 1
[2] = 12 h, 1 µM, compound concentration 1 uM, replicate 2
[3] = 12 h, 10 µM, compound concentration 10 uM, replicate 1
[4] = 12 h, 10 µM, compound concentration 10 uM, replicate 2
[5] = 24 h, 1 µM, compound concentration 1 uM, replicate 1
[6] = 24 h, 1 µM, compound concentration 1 uM, replicate 2
[7] = 24 h, 10 µM, compound concentration 10 uM, replicate 1
[8] = 24 h, 10 µM, compound concentration 10 uM, replicate 2
[9] = 48 h, 1 µM, compound concentration 1 uM, replicate 1
[10] = 48 h, 1 µM, compound concentration 1 uM, replicate 2
[11] = 48 h, 10 µM, compound concentration 10 uM, replicate 1
[12] = 48 h, 10 µM, compound concentration 10 uM, replicate 2

Cc1c(Cc2ccc3ccccc3n2)c2cc(F)ccc2n1CC(=O)O [TIMAPIPRANT]
Population Apoptotic (%) [1]: 41%
Population Fragmented Nuclei (%) [1]: 12%
Population Healthy Nuclei (%) [1]: 67%
Population Hoechst High Intensity Objects (%) [1]: 5%
Population Membrane Permeable-Phenotype (%) [1]: 1%
Population Mitochondria Different-Phenotype (%) [1]: 7%
Population Mitotic Cells (%) [1]: 58%
Population Normal (%) [1]: 94%
Population Pyknosed Nuclei (%) [1]: 19%
Population Tubulin-Different-Phenotype (%) [1]: 26%
Total Cell Count [1]: 171
Population Apoptotic (%) [2]: 33%
Population Fragmented Nuclei (%) [2]: 28%
Population Healthy Nuclei (%) [2]: 49%
Population Membrane Permeable-Phenotype (%) [2]: 9%
Population Mitochondria Different-Phenotype (%) [2]: 4%
Population Mitotic Cells (%) [2]: 66%
Population Pyknosed Nuclei (%) [2]: 22%
Population Tubulin-Different-Phenotype (%) [2]: 43%
Total Cell Count [2]: 142
Population Apoptotic (%) [3]: 66%
Population Fragmented Nuclei (%) [3]: 13%
Population Healthy Nuclei (%) [3]: 77%
Population Hoechst High Intensity Objects (%) [3]: 2%
Population Membrane Permeable-Phenotype (%) [3]: 0%
Population Mitochondria Different-Phenotype (%) [3]: 7%
Population Mitotic Cells (%) [3]: 33%
Population Normal (%) [3]: 97%
Population Pyknosed Nuclei (%) [3]: 8%
Population Tubulin-Different-Phenotype (%) [3]: 35%
Total Cell Count [3]: 147
Population Apoptotic (%) [4]: 53%
Population Fragmented Nuclei (%) [4]: 26%
Population Healthy Nuclei (%) [4]: 53%
Population Hoechst High Intensity Objects (%) [4]: 5%
Population Membrane Permeable-Phenotype (%) [4]: 1%
Population Mitotic Cells (%) [4]: 46%
Population Normal (%) [4]: 95%
Population Pyknosed Nuclei (%) [4]: 19%
Population Tubulin-Different-Phenotype (%) [4]: 43%
Total Cell Count [4]: 160
Population Apoptotic (%) [5]: 33%
Population Fragmented Nuclei (%) [5]: 9%
Population Healthy Nuclei (%) [5]: 73%
Population Hoechst High Intensity Objects (%) [5]: 1%
Population Membrane Permeable-Phenotype (%) [5]: 3%
Population Mitochondria Different-Phenotype (%) [5]: 2%
Population Mitotic Cells (%) [5]: 66%
Population Normal (%) [5]: 98%
Population Pyknosed Nuclei (%) [5]: 17%
Population Tubulin-Different-Phenotype (%) [5]: 26%
Total Cell Count [5]: 158
Population Apoptotic (%) [6]: 47%
Population Fragmented Nuclei (%) [6]: 30%
Population Healthy Nuclei (%) [6]: 52%
Population Hoechst High Intensity Objects (%) [6]: 5%
Population Membrane Permeable-Phenotype (%) [6]: 7%
Population Mitochondria Different-Phenotype (%) [6]: 4%
Population Mitotic Cells (%) [6]: 52%
Population Normal (%) [6]: 94%
Population Tubulin-Different-Phenotype (%) [6]: 38%
Total Cell Count [6]: 142
Population Apoptotic (%) [7]: 66%
Population Fragmented Nuclei (%) [7]: 14%
Population Healthy Nuclei (%) [7]: 77%
Population Hoechst High Intensity Objects (%) [7]: 2%
Population Membrane Permeable-Phenotype (%) [7]: 0%
Population Mitochondria Different-Phenotype (%) [7]: 6%
Population Mitotic Cells (%) [7]: 33%
Population Normal (%) [7]: 97%
Population Pyknosed Nuclei (%) [7]: 8%
Population Tubulin-Different-Phenotype (%) [7]: 30%
Total Cell Count [7]: 150
Population Apoptotic (%) [8]: 52%
Population Fragmented Nuclei (%) [8]: 29%
Population Healthy Nuclei (%) [8]: 58%
Population Hoechst High Intensity Objects (%) [8]: 7%
Population Membrane Permeable-Phenotype (%) [8]: 3%
Population Mitochondria Different-Phenotype (%) [8]: 10%
Population Mitotic Cells (%) [8]: 47%
Population Normal (%) [8]: 92%
Population Pyknosed Nuclei (%) [8]: 12%
Population Tubulin-Different-Phenotype (%) [8]: 52%
Total Cell Count [8]: 164
Population Apoptotic (%) [9]: 72%
Population Fragmented Nuclei (%) [9]: 15%
Population Healthy Nuclei (%) [9]: 72%
Population Hoechst High Intensity Objects (%) [9]: 7%
Population Membrane Permeable-Phenotype (%) [9]: 0%
Population Mitochondria Different-Phenotype (%) [9]: 2%
Population Mitotic Cells (%) [9]: 27%
Population Normal (%) [9]: 92%
Population Pyknosed Nuclei (%) [9]: 12%
Population Tubulin-Different-Phenotype (%) [9]: 25%
Total Cell Count [9]: 162
Population Apoptotic (%) [10]: 61%
Population Fragmented Nuclei (%) [10]: 36%
Population Healthy Nuclei (%) [10]: 48%
Population Hoechst High Intensity Objects (%) [10]: 6%
Population Membrane Permeable-Phenotype (%) [10]: 2%
Population Mitochondria Different-Phenotype (%) [10]: 1%
Population Mitotic Cells (%) [10]: 38%
Population Normal (%) [10]: 94%
Population Pyknosed Nuclei (%) [10]: 14%
Population Tubulin-Different-Phenotype (%) [10]: 34%
Total Cell Count [10]: 150
Population Apoptotic (%) [11]: 66%
Population Fragmented Nuclei (%) [11]: 18%
Population Healthy Nuclei (%) [11]: 75%
Population Hoechst High Intensity Objects (%) [11]: 5%
Population Membrane Permeable-Phenotype (%) [11]: 0%
Population Mitochondria Different-Phenotype (%) [11]: 3%
Population Mitotic Cells (%) [11]: 33%
Population Normal (%) [11]: 94%
Population Pyknosed Nuclei (%) [11]: 6%
Population Tubulin-Different-Phenotype (%) [11]: 31%
Total Cell Count [11]: 152
Population Apoptotic (%) [12]: 60%
Population Fragmented Nuclei (%) [12]: 30%
Population Healthy Nuclei (%) [12]: 59%
Population Hoechst High Intensity Objects (%) [12]: 2%
Population Membrane Permeable-Phenotype (%) [12]: 1%
Population Mitochondria Different-Phenotype (%) [12]: 1%
Population Mitotic Cells (%) [12]: 40%
Population Normal (%) [12]: 97%
Population Pyknosed Nuclei (%) [12]: 9%
Population Tubulin-Different-Phenotype (%) [12]: 37%
Total Cell Count [12]: 157
